Measurements reported in ChEMBL document CHEMBL3425458, “Design, synthesis and antitumor activity of triterpenoid pyrazine derivatives from 23-hydroxybetulinic acid” (Eur J Med Chem, 2015).

Assays:
B16 [1] = assay: Cell cycle arrest in mouse B16 cells assessed as accumulation of cells at G1 phase at 2.5 uM after 72 hrs by propidium iodide staining based flow cytometry (reference value: 24.06%); assay type: functional
B16 [2] = assay: Cell cycle arrest in mouse B16 cells assessed as accumulation of cells at G2/G1 phase at 5 uM after 72 hrs by propidium iodide staining based flow cytometry (reference value: 1.83%); assay type: functional
[3] = Antiproliferative activity against human HL60 cells assessed as growth inhibition after 72 hrs by MTT assay; assay type: functional, cell-based; conditions: HL-60, 72 h
In short: (§1)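 Values are mean ± S.D. from three different experiments, each performed in triplicate.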

B16 [4] = assay: Induction of apoptosis in mouse B16 cells assessed as late apoptotic cells at 2.5 uM after 72 hrs by Annexin V-FITC/propidium iodide staining-based flow cytometry (reference value: 3.51%); assay type: functional
In short: (§2)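 B16 cells were treated with vehicle or 1.25, 2.5 or 5 µM for 72 h. Annexin V/PI staining was read by flow cytometry. Values are mean ± SE of at least three independent experiments.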

Mus musculus [5] = assay: Toxicity against mouse xenografted […] cells assessed as body weight at 30 mg/kg, ip administered after 7 days of tumor transplantation (reference value: 18.1 to 18.6 gms); assay type: organism-based; design: dose 30 mg/kg, route intraperitoneal; conditions: in vivo, 168 h
In short: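 H22 liver cancer-bearing mice, 10 per group at start and end. Test article given ip at 30 mg/kg, with a vehicle group (0.5 mL/mouse, iv). Body weight was recorded at start and at end, alongside tumor weight.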

H22 = assay: In vivo antitumor activity […] cells xenografted in mouse assessed as tumor growth inhibitory ratio at 30 mg/kg, ip administered after 7 days of tumor transplantation measured at 25th day after tumor inoculation; assay type: functional; conditions: 168 h, route intraperitoneal
In short: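 Mice bearing H22 liver cancer, 10 per group. Test article at 30 mg/kg ip. Vehicle 0.5 mL/mouse iv. Cyclophosphamide 30 mg/kg iv as positive control. Tumor weight recorded to give tumor inhibitory ratio.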

B16 [6] = assay: Induction of apoptosis in mouse B16 cells assessed as viable cells at 2.5 uM after 72 hrs by Annexin V-FITC/propidium iodide staining-based flow cytometry (reference value: […]); assay type: functional; conditions: B16, 72 h, read-out: Activity
B16 [7] = assay: Induction of apoptosis in mouse B16 cells assessed as late apoptotic cells at 1.25 uM after 72 hrs by Annexin V-FITC/propidium iodide staining-based flow cytometry (reference value: 3.51%); assay type: functional; in short: as §2
[8] = Antiproliferative activity against human SF763 cells assessed as growth inhibition after 72 hrs by MTT assay; assay type: functional, cell-based; conditions: SF763, 72 h; in short: as §1
B16 [9] = assay: Induction of apoptosis in mouse B16 cells assessed as early apoptotic cells at 5 uM after 72 hrs by Annexin V-FITC/propidium iodide staining-based flow cytometry (reference value: 2.15%); assay type: functional; in short: as §2
B16 [10] = assay: Cell cycle arrest in mouse B16 cells assessed as accumulation of cells at G1 phase at 5 uM after 72 hrs by propidium iodide staining based flow cytometry (reference value: 24.06%); assay type: functional
B16 [11] = assay: Induction of apoptosis in mouse B16 cells assessed as early apoptotic cells at 1.25 uM after 72 hrs by Annexin V-FITC/propidium iodide staining-based flow cytometry (reference value: 2.15%); assay type: functional; in short: as §2
B16 [12] = assay: Cell cycle arrest in mouse B16 cells assessed as accumulation of cells at G2 phase at 5 uM after 72 hrs by propidium iodide staining based flow cytometry (reference value: 16.73%); assay type: functional
[13] = Antiproliferative activity against human HL7702 cells assessed as growth inhibition after 72 hrs by MTT assay; assay type: cell-based; conditions: L02, 72 h
In short: (§3)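 MTT assay on normal human hepatocyte line HL-7702, with 72 h treatment. Selectivity index is the IC50 in HL-7702 divided by the IC50 in each cancer cell line.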

B16 [14] = assay: Cell cycle arrest in mouse B16 cells assessed as accumulation of cells at G2 phase at 1.25 uM after 72 hrs by propidium iodide staining based flow cytometry (reference value: 16.73%); assay type: functional
B16 [15] = assay: In vivo antitumor activity against mouse B16 cells xenografted in mouse assessed as tumor growth inhibitory ratio at 30 mg/kg, ip administered after 7 days of tumor transplantation measured at 25th day after tumor inoculation; assay type: functional; conditions: 168 h, route intraperitoneal
B16 [16] = assay: Cell cycle arrest in mouse B16 cells assessed as accumulation of cells at G2/G1 phase at 2.5 uM after 72 hrs by propidium iodide staining based flow cytometry (reference value: 1.83%); assay type: functional
HeLa [17] = assay: Selectivity index, ratio of IC50 for human HL7702 cells to IC50 for human HeLa cells by MTT assay; in short: as §3
B16 [18] = assay: Induction of apoptosis in mouse B16 cells assessed as early apoptotic cells at 2.5 uM after 72 hrs by Annexin V-FITC/propidium iodide staining-based flow cytometry (reference value: 2.15%); assay type: functional; in short: as §2
B16 [19] = assay: Induction of apoptosis in mouse B16 cells assessed as late apoptotic cells at 5 uM after 72 hrs by Annexin V-FITC/propidium iodide staining-based flow cytometry (reference value: 3.51%); assay type: functional; in short: as §2
B16 [20] = assay: Cell cycle arrest in mouse B16 cells assessed as accumulation of cells at G1 phase at 1.25 uM after 72 hrs by propidium iodide staining based flow cytometry (reference value: 24.06%); assay type: functional
B16 [21] = assay: Induction of apoptosis in mouse B16 cells assessed as viable cells at 1.25 uM after 72 hrs by Annexin V-FITC/propidium iodide staining-based flow cytometry (reference value: […]); assay type: functional; conditions: B16, 72 h, read-out: Activity
B16 [22] = assay: Cell cycle arrest in mouse B16 cells assessed as accumulation of cells at G2 phase at 2.5 uM after 72 hrs by propidium iodide staining based flow cytometry (reference value: 16.73%); assay type: functional
HeLa [23] = assay: Antiproliferative activity against human HeLa cells assessed as growth inhibition after 72 hrs by MTT assay; assay type: functional, cell-based
In short: (§4)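 IC50 is the concentration inhibiting 50% cell growth. Values are mean ± S.D. from three different experiments, each performed in triplicate.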

Bel-7402 = assay: Selectivity index, ratio of IC50 for human HL7702 cells to IC50 for human BEL7402 cells by MTT assay; in short: as §3
[24] = Antiproliferative activity against human Bel7402 cells assessed as growth inhibition after 72 hrs by MTT assay; assay type: functional, cell-based; conditions: Bel-7402, 72 h; in short: as §4
B16 [25] = assay: Induction of apoptosis in mouse B16 cells assessed as necrotic cells at 2.5 uM after 72 hrs by Annexin V-FITC/propidium iodide staining-based flow cytometry (reference value: […]); assay type: functional; in short: as §2
B16 [26] = assay: Induction of apoptosis in mouse B16 cells assessed as viable cells at 5 uM after 72 hrs by Annexin V-FITC/propidium iodide staining-based flow cytometry (reference value: […]); assay type: functional; conditions: B16, 72 h, read-out: Activity
B16 [27] = assay: Selectivity index, ratio of IC50 for human HL7702 cells to IC50 for mouse B16 cells by MTT assay; in short: as §3
[28] = Selectivity index, ratio of IC50 for human HL7702 cells to IC50 for human SF763 cells by MTT assay; in short: as §3
B16 [29] = assay: Cell cycle arrest in mouse B16 cells assessed as accumulation of cells at S phase at 1.25 uM after 72 hrs by propidium iodide staining based flow cytometry (reference value: 59.21%); assay type: functional
B16 [30] = assay: Cell cycle arrest in mouse B16 cells assessed as accumulation of cells at S phase at 2.5 uM after 72 hrs by propidium iodide staining based flow cytometry (reference value: 59.21%); assay type: functional
[31] = Selectivity index, ratio of IC50 for human HL7702 cells to IC50 for human HL60 cells by MTT assay; in short: as §3
B16 [32] = assay: Induction of apoptosis in mouse B16 cells assessed as necrotic cells at 1.25 uM after 72 hrs by Annexin V-FITC/propidium iodide staining-based flow cytometry (reference value: […]); assay type: functional; in short: as §2
B16 [33] = assay: Induction of apoptosis in mouse B16 cells assessed as necrotic cells at 5 uM after 72 hrs by Annexin V-FITC/propidium iodide staining-based flow cytometry (reference value: […]); assay type: functional; in short: as §2
Mus musculus [34] = assay: Toxicity against mouse xenografted with mouse B16 cells assessed as body weight at 30 mg/kg, ip administered after 7 days of tumor transplantation (reference value: 18.2 to 18.3 gms); assay type: organism-based; design: dose 30 mg/kg, route intraperitoneal; conditions: in vivo, 168 h
B16 [35] = assay: Cell cycle arrest in mouse B16 cells assessed as accumulation of cells at G2/G1 phase at 1.25 uM after 72 hrs by propidium iodide staining based flow cytometry (reference value: 1.83%); assay type: functional
B16 [36] = assay: Cell cycle arrest in mouse B16 cells assessed as accumulation of cells at S phase at 5 uM after 72 hrs by propidium iodide staining based flow cytometry (reference value: 59.21%); assay type: functional
B16 [37] = assay: Antiproliferative activity against mouse B16 cells assessed as growth inhibition after 72 hrs by MTT assay; assay type: functional, cell-based; conditions: B16, 72 h; in short: as §4

IC50 (HeLa [23]): 5.13 µM
IC50 (B16 [37]): 4.42 µM
SMILES: C=C(C)[C@@H]1CC[C@]2(C(=O)N3CCOCC3)CC[C@]3(C)[C@H](CC[C@@H]4[C@@]5(C)Cc6nccnc6[C@@](C)(COC(C)=O)[C@@H]5CC[C@]43C)[C@@H]12
Activity (B16 [1]): 34.67%
Activity (B16 [2]): 1.85%
IC50 [3]: 7.11 µM
Activity (B16 [4]): 11.48%
Activity (Mus musculus [5]): 25.9 g
inhibition in vivo at 30 mg/kg (H22): 55.6%
viability at 2.5 µM (B16 [6]): 67.8%
Activity (B16 [7]): 5.18%
IC50 [8]: 3.53 µM
Activity (B16 [9]): 45.34%
Activity (B16 [10]): 33.46%
Activity (B16 [11]): 11.33%
Activity (B16 [12]): 3.27%
IC50 [13]: 75.4 µM
Activity (B16 [14]): 9.18%
inhibition in vivo at 30 mg/kg (B16 [15]): 62.7%
Activity (B16 [16]): 1.85%
Ratio IC50 (HeLa [17]): 14.7
Activity (B16 [18]): 20.14%
Activity (B16 [19]): 12.1%
Activity (B16 [20]): 29.67%
viability at 1.25 µM (B16 [21]): 82.6%
Activity (B16 [22]): 6.54%
Ratio IC50 (Bel-7402): 11
IC50 [24]: 7.03 µM
Activity (B16 [25]): 0.52%
viability at 5 µM (B16 [26]): 40.6%
Ratio IC50 (B16 [27]): 17.1
Ratio IC50 [28]: 21.4
Activity (B16 [29]): 61.15%
Activity (B16 [30]): 58.79%
Ratio IC50 [31]: 11
Activity (B16 [32]): 0.86%
Activity (B16 [33]): 1.96%
Activity (Mus musculus [34]): 25.9 g
Activity (B16 [35]): 1.82%
Activity (B16 [36]): 63.27%
